Experiments:
Oryctolagus cuniculus = species on record: Oryctolagus cuniculus; assay: Compound was tested for inhibition of U-46,619 induced contraction of isolated rabbit saphenous vein; assay type: functional; settings: for Kb: Oryctolagus cuniculus, Saphenous vein, read-out: pA2 (converted)
How it was run: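 Isolated rabbit saphenous vein rings contracted with increasing U46619 concentrations in the absence or presence of compound; antagonism quantified as pA2 values.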

Homo sapiens = species on record: Homo sapiens; assay: Compound was tested for inhibition of U-46,619 induced aggregation of human platelets; assay type: functional
How it was run: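 Human platelet-rich plasma aggregated with the TP-receptor agonist U46619, with and without compound; inhibition of aggregation measured and IC50 expressed in μM.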

Cavia porcellus = species on record: Cavia porcellus; assay: Compound was tested for inhibition of U-46,619 induced increase in tracheal pressure of guinea pigs; assay type: functional, Trachea; settings: for ED50: Cavia porcellus, Trachea, read-out: ID50
How it was run: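 Compound given i.v. to guinea pigs; tracheal pressure rise evoked with U46619 by the Konzett–Rossler technique; ID50 expressed in μg/kg.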

## O=C(O)CC/C=C\C[C@@H]1CO[C@H](c2ccccc2Cl)O[C@@H]1c1ccccc1O
Oryctolagus cuniculus
  Kb: 2.51 nM
Homo sapiens; Homo sapiens
  IC50: 13 nM
Cavia porcellus
  ED50: 0.7 µg/kg

## Cc1ccc2c(c1CCC(=O)O)CCC(NS(=O)(=O)c1ccc(Cl)cc1)C2 (stereo in doubt)
Homo sapiens
  IC50: 230 nM
Cavia porcellus
  ID50: 35 µg/kg

## Cc1ccc2c(c1CCC(=O)O)CCC(NS(=O)(=O)c1ccc(Cl)cc1)C2 (stereo in doubt; 2a (l))
Oryctolagus cuniculus
  pA2: 8.2
Homo sapiens
  IC50: 780 nM
Cavia porcellus
  ID50: 15 µg/kg

## O=C(O)CCn1c2c(c3ccccc31)CC(NS(=O)(=O)c1ccc(F)cc1)CC2 (single isomer, unassigned) [RAMATROBAN]
Oryctolagus cuniculus
  Kb: 12.6 nM
Homo sapiens; Homo sapiens
  IC50: 380 nM
Cavia porcellus
  ED50: 17 µg/kg

## Cc1ccc2c(c1CCC(=O)O)CCC(NS(=O)(=O)c1ccc(Cl)cc1)C2 (stereo in doubt; 2a)
Oryctolagus cuniculus
  pA2: 8.9
Homo sapiens
  IC50: 330 nM
Cavia porcellus
  ID50: 31 µg/kg
